Values after ≈ are worked out from the molar mass of the structure shown. Active and inactive are the calls of the source. No cut-off for these calls is given here.
Experiments:
Hepatitis C virus [1] = assay: Antiviral activity against HCV1b infected in clone A and ET-lunet cells assessed as inhibition of viral replication after 4 days by RT-PCR analysis; assay type: functional, organism-based, Hepacivirus hominis; conditions: genotype 1b, 96 h
Method in brief: (§1)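 Run in HCV genotype 1a and 1b replicon cells; each reported value is the mean of n = 2 independent determinations.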

[2] = Half life in human liver microsomes; assay type: ADME
Hepatitis C virus [3] = assay: Antiviral activity against HCV2 assessed as inhibition of viral replication; assay type: functional, organism-based; conditions: Hepacivirus hominis; type 2
[4] = Solubility of the compound at pH 7.4; assay type: physicochemical; conditions: buffer
Cytochrome P450 3A4 = Cytochrome P450 3A4 (Homo sapiens, UniProt P08684); assay: Inhibition of CYP3A4 (unknown origin) up to 10 uM; assay type: ADME
Sequence of Cytochrome P450 3A4 (P08684 whole entry): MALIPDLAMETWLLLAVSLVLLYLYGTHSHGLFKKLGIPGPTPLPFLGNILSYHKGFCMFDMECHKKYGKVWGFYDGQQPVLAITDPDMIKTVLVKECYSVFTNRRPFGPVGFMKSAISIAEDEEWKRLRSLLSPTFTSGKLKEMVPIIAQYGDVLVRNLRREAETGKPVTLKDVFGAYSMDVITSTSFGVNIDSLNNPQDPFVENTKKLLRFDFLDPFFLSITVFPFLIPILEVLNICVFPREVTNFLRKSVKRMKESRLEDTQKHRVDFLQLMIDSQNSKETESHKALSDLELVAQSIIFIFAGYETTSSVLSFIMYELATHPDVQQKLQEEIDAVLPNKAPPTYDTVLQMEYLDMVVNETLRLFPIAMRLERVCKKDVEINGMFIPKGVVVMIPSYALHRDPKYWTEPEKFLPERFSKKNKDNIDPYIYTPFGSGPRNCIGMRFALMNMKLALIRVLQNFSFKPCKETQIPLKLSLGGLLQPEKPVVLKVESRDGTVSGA

Cytochrome P450 1A2 = molecular target: T1, Cytochrome P450 1A2 (Homo sapiens, UniProt P05177); assay: Inhibition of CYP1A2 (unknown origin) up to 10 uM; assay type: ADME
T1 sequence (P05177 whole entry): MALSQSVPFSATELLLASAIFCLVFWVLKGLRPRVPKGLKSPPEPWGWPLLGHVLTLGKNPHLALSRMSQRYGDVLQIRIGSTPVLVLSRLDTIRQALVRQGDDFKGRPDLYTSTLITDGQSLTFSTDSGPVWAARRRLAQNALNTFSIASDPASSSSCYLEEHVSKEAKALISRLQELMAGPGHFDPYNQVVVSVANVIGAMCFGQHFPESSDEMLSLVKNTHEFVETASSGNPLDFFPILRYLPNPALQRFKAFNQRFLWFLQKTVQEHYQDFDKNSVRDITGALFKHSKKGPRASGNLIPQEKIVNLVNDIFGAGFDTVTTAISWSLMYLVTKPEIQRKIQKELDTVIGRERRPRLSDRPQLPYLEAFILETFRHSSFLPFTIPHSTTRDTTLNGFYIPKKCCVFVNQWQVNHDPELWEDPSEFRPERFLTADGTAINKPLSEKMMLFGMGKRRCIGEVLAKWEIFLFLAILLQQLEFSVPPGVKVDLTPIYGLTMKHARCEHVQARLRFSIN

Cytochrome P450 2D6 = Cytochrome P450 2D6 (Homo sapiens, UniProt P10635); assay: Inhibition of CYP2D6 (unknown origin) up to 10 uM; assay type: ADME
Sequence of Cytochrome P450 2D6 (P10635 whole entry): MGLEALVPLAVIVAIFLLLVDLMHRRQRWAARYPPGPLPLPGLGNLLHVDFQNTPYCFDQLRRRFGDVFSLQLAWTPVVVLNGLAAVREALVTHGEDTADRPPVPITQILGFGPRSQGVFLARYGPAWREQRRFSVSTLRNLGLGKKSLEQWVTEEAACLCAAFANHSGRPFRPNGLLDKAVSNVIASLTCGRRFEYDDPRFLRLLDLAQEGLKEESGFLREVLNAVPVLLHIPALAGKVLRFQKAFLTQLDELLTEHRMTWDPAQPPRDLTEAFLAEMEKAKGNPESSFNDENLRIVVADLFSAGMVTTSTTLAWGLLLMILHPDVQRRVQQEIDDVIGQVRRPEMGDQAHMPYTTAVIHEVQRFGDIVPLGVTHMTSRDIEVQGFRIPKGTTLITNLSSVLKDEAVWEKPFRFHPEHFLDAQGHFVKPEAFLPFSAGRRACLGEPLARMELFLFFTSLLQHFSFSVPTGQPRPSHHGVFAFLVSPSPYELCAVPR

Hepatitis C virus [5] = assay: Antiviral activity against HCV1a infected in clone A and ET-lunet cells assessed as inhibition of viral replication after 4 days by RT-PCR analysis; assay type: functional, organism-based, Hepacivirus hominis; conditions: subtype 1a, 96 h; method in brief: as §1
Cytochrome P450 2C9 = Cytochrome P450 2C9 (Homo sapiens, UniProt P11712); assay: Inhibition of CYP2C9 (unknown origin) up to 10 uM; assay type: ADME
Sequence of Cytochrome P450 2C9 (P11712 whole entry): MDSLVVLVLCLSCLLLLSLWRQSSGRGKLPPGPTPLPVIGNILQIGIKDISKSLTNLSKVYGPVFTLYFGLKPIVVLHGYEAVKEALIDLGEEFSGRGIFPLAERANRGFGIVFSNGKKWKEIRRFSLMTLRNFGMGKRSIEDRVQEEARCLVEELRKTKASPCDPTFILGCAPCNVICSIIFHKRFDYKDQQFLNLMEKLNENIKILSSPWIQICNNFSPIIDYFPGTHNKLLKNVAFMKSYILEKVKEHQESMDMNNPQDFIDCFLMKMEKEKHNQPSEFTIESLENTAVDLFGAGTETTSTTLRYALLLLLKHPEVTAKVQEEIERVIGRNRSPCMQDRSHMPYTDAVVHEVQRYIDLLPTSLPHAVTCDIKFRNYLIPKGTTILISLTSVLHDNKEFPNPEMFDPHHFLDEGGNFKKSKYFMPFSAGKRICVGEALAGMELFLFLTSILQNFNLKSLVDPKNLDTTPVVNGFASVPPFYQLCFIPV

[6] = Solubility of the compound at pH 4; assay type: physicochemical; conditions: buffer
[7] = Cytotoxicity against human HuH7 cells after 8 days by MTS assay; assay type: cell-based, Huh-7
[8] = Cytotoxicity against human BxPC3 cells after 8 days by MTS assay; assay type: cell-based, BXPC-3
[9] = Cytotoxicity against human CEM cells after 8 days by MTS assay; assay type: cell-based; conditions: CEM cells (CCRF-CEM)
[10] = Cytotoxicity against human HepG2 cells after 8 days by MTS assay; assay type: cell-based
Hepatitis C virus [11] = assay: Antiviral activity against HCV1a infected in clone A and ET-lunet cells assessed as inhibition of viral replication up to 20 uM after 4 days by RT-PCR analysis; assay type: functional, organism-based; conditions: Hepacivirus hominis, subtype 1a
Hepatitis C virus [12] = assay: Antiviral activity against HCV1b infected in clone A and ET-lunet cells assessed as inhibition of viral replication up to 20 uM after 4 days by RT-PCR analysis; assay type: functional, organism-based; conditions: Hepacivirus hominis, genotype 1b

Structure (SMILES)	EC90 (Hepatitis C virus [1]) [nM]	other results
CC(C)C[C@H]1CN(C(=O)c2noc(-c3ccccc3)n2)[C@@H](CC(C)C)C(=O)N1	1400	
CC(C)C[C@H]1CN(C(=O)/C=C/c2ccc(F)cc2)[C@@H](CC(C)C)C(=O)N1	1500	
CC(C)C[C@H]1C(=O)N[C@@H](C(C)C)CN1C(=O)c1cc(-c2ccc(F)cc2)on1	170	
CC(C)C[C@H]1CN(C(=O)/C=C\c2ccccc2)[C@@H](CC(C)C)C(=O)N1	> 10000	
CC(C)C[C@H]1C(=O)N[C@@H](c2cc[nH]c2)CN1C(=O)c1cc(-c2ccc(F)cc2)on1	63	
CC(C)C[C@H]1CN(C(=O)/C=C/c2ccccc2)[C@@H](CC(C)C)C(=O)N1	2300	
CCC[C@H]1CN(C(=O)[C@@H]2C[C@H]2c2ccccc2)[C@@H](CC(C)C)C(=O)N1	900	
COc1ccc(-c2cc(C(=O)N3C[C@H](CC(C)C)NC(=O)[C@@H]3CC(C)C)no2)cc1	1350	
CC(C)C[C@H]1C(=O)N[C@@H](CO)CN1C(=O)c1cc(-c2ccc(F)cc2)on1	> 10000	
CC(C)C[C@H]1CN(C(=O)c2csc(-c3ccccc3)n2)[C@@H](CC(C)C)C(=O)N1	> 7900	
CC(C)C[C@H]1CN(C/C=C/c2ccccc2)[C@@H](CC(C)C)C(=O)N1	3300	
CC(C)C[C@@H]1CN(C(=O)[C@@H]2C[C@H]2c2ccccc2)[C@@H](CC(C)C)C(=O)N1	> 10000	
CC(C)C[C@H]1CN(C(=O)c2cc(-c3ccccc3)[nH]n2)[C@@H](CC(C)C)C(=O)N1	> 10000	
Cc1ccc(/C=C/C(=O)N2C[C@H](CC(C)C)NC(=O)[C@@H]2CC(C)C)cc1	5300	
CC(C)C[C@H]1C(=O)N[C@@H](CC(C(F)(F)F)C(F)(F)F)CN1C(=O)c1cc(-c2ccc(F)cc2)on1	7250	
CC(C)C[C@H]1CN(C(=O)[C@@H]2C[C@H]2c2ccccc2)[C@H](CC(C)C)C(=O)N1	> 10000	
CC(C)C[C@H]1C(=O)N[C@@H](C2CCSCC2)CN1C(=O)c1cc(-c2ccc(F)cc2)on1	870	
CC(C)C[C@H]1CN(C(=O)c2coc(-c3ccccc3)n2)[C@@H](CC(C)C)C(=O)N1	> 10000	
CC(C)C[C@H]1C(=O)N[C@@H](c2ccccc2)CN1C(=O)c1cc(-c2ccc(F)cc2)on1	60	half-life [2]: 54 min
O=C(NCc1cccs1)c1cc2nc(-c3ccco3)cc(C(F)(F)Cl)n2n1 [ANGUIZOLE]		EC50 (Hepatitis C virus [1]): 310 nM; EC50 (Hepatitis C virus [5]): 560 nM
CCCC[C@H]1CN(C(=O)c2cc(-c3ccc(F)cc3)on2)[C@@H](CC(C)C)C(=O)N1	530	
CC(C)C[C@H]1C(=O)N[C@@H](c2ccc(C(F)(F)F)cc2)CN1C(=O)c1cc(-c2ccc(F)cc2)on1	2750	
CC(C)C[C@H]1CN(C(=O)[C@@H]2C[C@H]2c2ccccc2)[C@@H](CC(C)C)CN1	> 10000	
CC(C)C[C@H]1CN(C(=O)/C=C/c2ccc(Cl)cc2)[C@@H](CC(C)C)C(=O)N1	1600	
CC(C)C[C@H]1CN(C(=O)c2cn(-c3ccccc3)cn2)[C@@H](CC(C)C)C(=O)N1	> 10000	

More lines, main results first:

EC90 (Hepatitis C virus [1]) [nM]	Structure (SMILES)	other results
60	C/C=C/[C@H]1CN(C(=O)c2cc(-c3ccc(F)cc3)on2)[C@@H](CC(C)C)C(=O)N1	half-life [2]: 17 min
70	CC(C)C[C@H]1C(=O)N[C@@H](c2cnco2)CN1C(=O)c1cc(-c2ccc(F)cc2)on1	inhibition (Hepatitis C virus [3]): inactive; solubility [4]: 151 µg/mL (≈ 366 µM); inhibition (INH) (Cytochrome P450 3A4): Not Active; inhibition (INH) (Cytochrome P450 1A2): Not Active; half-life [2]: 40 min; inhibition (INH) (Cytochrome P450 2D6): Not Active; EC90 (Hepatitis C virus [5]): 16 nM; inhibition (INH) (Cytochrome P450 2C9): Not Active; solubility [6]: 147 µg/mL (≈ 356 µM)
6	CC(C)C[C@H]1C(=O)N[C@@H](c2cccs2)CN1C(=O)c1cc(-c2ccc(F)cc2)on1	inhibition (Hepatitis C virus [3]): inactive; solubility [4]: 0.2 µg/mL (≈ 0.468 µM); inhibition (INH) (Cytochrome P450 3A4): Not Active; inhibition (INH) (Cytochrome P450 1A2): Not Active; half-life [2]: 120 min; inhibition (INH) (Cytochrome P450 2D6): Not Active; EC90 (Hepatitis C virus [5]): 22 nM; inhibition (INH) (Cytochrome P450 2C9): Not Active; solubility [6]: 0.2 µg/mL (≈ 0.468 µM)
130	CC(C)C[C@H]1CN(C(=O)c2cc(-c3ccc(F)cc3)on2)[C@@H](CC(C)C)C(=O)N1	
9700	CC(C)C[C@H]1CN(C(=O)/C=C/c2ccccc2Cl)[C@@H](CC(C)C)C(=O)N1	
450	CC(C)C[C@H]1C(=O)N[C@@H](CC2CC2)CN1C(=O)c1cc(-c2ccc(F)cc2)on1	
800	CC(C)C[C@H]1CN(C(=O)[C@@H]2C[C@H]2c2ccccc2)[C@@H](CC(C)C)C(=O)N1	CC50 at 192 h [7]: 40000 nM; CC50 at 192 h [8]: 40000 nM; CC50 at 192 h [9]: 40000 nM; EC90 (Hepatitis C virus [5]): 1000 nM; CC50 at 192 h [10]: 40000 nM
8100	CC(C)C[C@H]1CN(C(=O)/C=C/c2ccc(C(F)(F)F)cc2)[C@@H](CC(C)C)C(=O)N1	
> 10000	CC[C@@H](C)[C@H]1CN(C(=O)c2cc(-c3ccc(F)cc3)on2)[C@@H](CC(C)C)C(=O)N1	
100	CC(C)C[C@H]1C(=O)N[C@@H](c2ccccc2F)CN1C(=O)c1cc(-c2ccc(F)cc2)on1	
1500	CC(C)C[C@H]1CN(C(=O)/C=C/c2ccc(F)c(F)c2)[C@@H](CC(C)C)C(=O)N1	
90	CC(C)C[C@H]1C(=O)N[C@@H](C2CCCC2)CN1C(=O)c1cc(-c2ccc(F)cc2)on1	half-life [2]: 29 min
190	CC(C)C[C@H]1C(=O)N[C@@H](C2CCCCC2)CN1C(=O)c1cc(-c2ccc(F)cc2)on1	
1530	CC(C)C[C@H]1CN(C(=O)c2cc(-c3ccc(C#N)cc3)on2)[C@@H](CC(C)C)C(=O)N1	
> 10000	CC(C)C[C@H]1CN(C(=O)[C@H]2C[C@@H]2c2ccccc2)[C@@H](CC(C)C)C(=O)N1	inhibition (Hepatitis C virus [11]): inactive; inhibition (Hepatitis C virus [12]): inactive; EC90 (Hepatitis C virus [5]): > 10000 nM
470	CC(C)C[C@H]1C(=O)N[C@@H](C2CCOCC2)CN1C(=O)c1cc(-c2ccc(F)cc2)on1	
680	CC(C)C[C@H]1C(=O)N[C@@H](c2ccc[nH]2)CN1C(=O)c1cc(-c2ccc(F)cc2)on1	
> 10000	CC(C)C[C@H]1C(=O)N[C@@H](c2nccs2)CN1C(=O)c1cc(-c2ccc(F)cc2)on1	
690	CC(C)C[C@H]1C(=O)N[C@@H](C2CCC2)CN1C(=O)c1cc(-c2ccc(F)cc2)on1	
> 10000	CC(C)C[C@H]1CN(C(=O)C2CC2)[C@@H](CC(C)C)C(=O)N1	
650	CC(C)C[C@H]1CN(C(=O)c2cc(-c3ccc(F)c(F)c3)on2)[C@@H](CC(C)C)C(=O)N1	
710	CC[C@H]1CN(C(=O)c2cc(-c3ccc(F)cc3)on2)[C@@H](CC(C)C)C(=O)N1	
240	CSC[C@H]1CN(C(=O)c2cc(-c3ccc(F)cc3)on2)[C@@H](CC(C)C)C(=O)N1	

— ChEMBL document CHEMBL3120066, “Discovery of a novel class of potent HCV NS4B inhibitors: SAR studies on piperazinone derivatives” (J Med Chem, 2014)
